Measurements as given in paper PMC6988732 (The Biochemical journal, 2013).

Columns and labels:
Type in all cases: cell-based
full-length PKCθ W253G = full-length PKCθ W253G (Mus musculus, UniProt Q02111, W253G); test: Membrane translocation in HEK-293 cells; conditions: 50 nM PMA, 2 h
GFP–PKCθ Y239A = GFP–PKCθ Y239A (Mus musculus, UniProt Q02111, Y239A); test: Confocal translocation in living LNCaP cells
How it was run: (§1)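 Mouse full-length PKCθ (wild-type or C1B point mutant) carrying a C-terminal EGFP tag via a GGNSGG spacer, transfected into LNCaP prostate cancer cells. Living cells were exposed to PMA and imaged by confocal microscopy over a time course. Membrane/cytoplasm intensity ratios were quantified from the images; means ± S.E.M., with images typical of three to four independent experiments.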

GFP–PKCθ wild-type = GFP–PKCθ wild-type (Mus musculus, UniProt Q02111); test: Confocal translocation in living LNCaP cells
GFP–PKCθ wild-type, sequence (Q02111 whole entry): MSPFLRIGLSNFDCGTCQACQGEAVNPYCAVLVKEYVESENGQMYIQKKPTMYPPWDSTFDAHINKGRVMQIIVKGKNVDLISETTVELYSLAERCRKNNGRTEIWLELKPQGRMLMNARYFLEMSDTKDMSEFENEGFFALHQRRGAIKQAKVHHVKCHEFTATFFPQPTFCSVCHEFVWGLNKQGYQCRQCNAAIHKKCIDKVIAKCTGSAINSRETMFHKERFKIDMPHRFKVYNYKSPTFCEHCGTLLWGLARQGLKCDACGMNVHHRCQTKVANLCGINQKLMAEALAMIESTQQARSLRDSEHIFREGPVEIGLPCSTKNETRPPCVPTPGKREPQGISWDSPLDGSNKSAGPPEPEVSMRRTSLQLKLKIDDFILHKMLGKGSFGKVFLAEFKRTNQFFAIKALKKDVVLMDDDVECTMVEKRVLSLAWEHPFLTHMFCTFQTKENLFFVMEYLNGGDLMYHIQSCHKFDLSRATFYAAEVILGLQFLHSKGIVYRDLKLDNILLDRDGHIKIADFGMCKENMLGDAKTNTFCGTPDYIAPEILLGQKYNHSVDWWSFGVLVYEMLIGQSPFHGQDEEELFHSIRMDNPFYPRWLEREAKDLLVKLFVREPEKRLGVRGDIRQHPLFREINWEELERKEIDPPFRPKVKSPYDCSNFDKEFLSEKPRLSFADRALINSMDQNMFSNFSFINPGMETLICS
How it was run: as §1

GFP–PKCθ L255G = GFP–PKCθ L255G (Mus musculus, UniProt Q02111, L255G); test: Confocal translocation in living LNCaP cells
GFP–PKCθ L255G, sequence (Q02111 whole entry L255G): as the sequence (Q02111 whole entry) above, with L255G counted along it
How it was run: as §1

full-length PKCθ Y239A = full-length PKCθ Y239A (Mus musculus, UniProt Q02111, Y239A); test: Membrane translocation in HEK-293 cells; conditions: 50 nM PMA, 2 h
full-length PKCθ Y239A, sequence (Q02111 whole entry Y239A): as the sequence (Q02111 whole entry) above, with Y239A counted along it

full-length PKCθ L255G = full-length PKCθ L255G (Mus musculus, UniProt Q02111, L255G); test: Membrane translocation in HEK-293 cells; conditions: 50 nM PMA, 2 h
full-length PKCθ L255G, sequence (Q02111 whole entry L255G): as the sequence (Q02111 whole entry) above, with L255G counted along it

GFP–PKCθ T243A = GFP–PKCθ T243A (Mus musculus, UniProt Q02111, T243A); test: Confocal translocation in living LNCaP cells
GFP–PKCθ T243A, sequence (Q02111 whole entry T243A): as the sequence (Q02111 whole entry) above, with T243A counted along it
How it was run: as §1

GFP–PKCθ W253G = GFP–PKCθ W253G (Mus musculus, UniProt Q02111, W253G); test: Confocal translocation in living LNCaP cells
GFP–PKCθ W253G, sequence (Q02111 whole entry W253G): as the sequence (Q02111 whole entry) above, with W253G counted along it
How it was run: as §1

GFP–PKCθ Q258G = GFP–PKCθ Q258G (Mus musculus, UniProt Q02111, Q258G); test: Confocal translocation in living LNCaP cells
GFP–PKCθ Q258G, sequence (Q02111 whole entry Q258G): as the sequence (Q02111 whole entry) above, with Q258G counted along it
How it was run: as §1

full-length PKCθ Q258G = full-length PKCθ Q258G (Mus musculus, UniProt Q02111, Q258G); test: Membrane translocation in HEK-293 cells; conditions: 50 nM PMA, 2 h
full-length PKCθ Q258G, sequence (Q02111 whole entry Q258G): as the sequence (Q02111 whole entry) above, with Q258G counted along it

full-length PKCθ T243A = full-length PKCθ T243A (Mus musculus, UniProt Q02111, T243A); test: Membrane translocation in HEK-293 cells; conditions: 50 nM PMA, 2 h
full-length PKCθ T243A, sequence (Q02111 whole entry T243A): as the sequence (Q02111 whole entry) above, with T243A counted along it

[1] = 100 nM PMA (second block, r6-r8), 5 min
[2] = 100 nM PMA (second block, r6-r8), 10 min
[3] = 100 nM PMA (second block, r6-r8), 20 min
[4] = 100 nM PMA as printed (first block, r3-r5), 5 min
[5] = 100 nM PMA as printed (first block, r3-r5), 10 min
[6] = 100 nM PMA as printed (first block, r3-r5), 20 min

GFP–PKCθ Y239A, sequence (Q02111 whole entry Y239A): as the sequence (Q02111 whole entry) above, with Y239A counted along it
full-length PKCθ W253G, sequence (Q02111 whole entry W253G): as the sequence (Q02111 whole entry) above, with W253G counted along it

## CCCCCCCCCCCCCC(=O)O[C@@H]1[C@@H](C)[C@@]2(O)[C@@H](C=C(CO)C[C@]3(O)C(=O)C(C)=C[C@@H]23)[C@@H]2C(C)(C)[C@]12OC(C)=O [PMA]
full-length PKCθ W253G
  reduction in membrane translocation compared with the wild-type: 14.8%
GFP–PKCθ Y239A; 10 nM PMA, 5 min
  Membrane/cytoplasmic intensity ratio, PKCθ Y239A: 1.1 ± 0.0
GFP–PKCθ Y239A; 10 nM PMA, 10 min
  Membrane/cytoplasmic intensity ratio, PKCθ Y239A: 1.1 ± 0.1
GFP–PKCθ Y239A; 10 nM PMA, 20 min
  Membrane/cytoplasmic intensity ratio, PKCθ Y239A: 1.0 ± 0.0
GFP–PKCθ Y239A; [1]
  Membrane/cytoplasmic intensity ratio, PKCθ Y239A: 1.7 ± 0.4
GFP–PKCθ Y239A; [2]
  Membrane/cytoplasmic intensity ratio, PKCθ Y239A: 2.3 ± 0.8
GFP–PKCθ Y239A; [3]
  Membrane/cytoplasmic intensity ratio, PKCθ Y239A: 2.3 ± 0.5
GFP–PKCθ Y239A; [4]
  Membrane/cytoplasmic intensity ratio, PKCθ Y239A: 3.8 ± 1.8
GFP–PKCθ Y239A; [5]
  Membrane/cytoplasmic intensity ratio, PKCθ Y239A: 4.2 ± 1.6
GFP–PKCθ Y239A; [6]
  Membrane/cytoplasmic intensity ratio, PKCθ Y239A: 5 ± 0.4
GFP–PKCθ wild-type; 10 nM PMA, 5 min
  Membrane/cytoplasmic intensity ratio, PKCθ WT: 1.0 ± 0.1
GFP–PKCθ wild-type; 10 nM PMA, 10 min
  Membrane/cytoplasmic intensity ratio, PKCθ WT: 1.0 ± 0.1
GFP–PKCθ wild-type; 10 nM PMA, 20 min
  Membrane/cytoplasmic intensity ratio, PKCθ WT: 1.2 ± 0.4
GFP–PKCθ wild-type; 100 nM PMA
  time to marked translocation to the plasma membrane: ≤ 2 min
GFP–PKCθ wild-type; [1]
  Membrane/cytoplasmic intensity ratio, PKCθ WT: 8.1 ± 1.2
GFP–PKCθ wild-type; [2]
  Membrane/cytoplasmic intensity ratio, PKCθ WT: 6.5 ± 0.7
GFP–PKCθ wild-type; [3]
  Membrane/cytoplasmic intensity ratio, PKCθ WT: 5.4 ± 0.5
GFP–PKCθ wild-type; [4]
  Membrane/cytoplasmic intensity ratio, PKCθ WT: 14.5 ± 2.2
GFP–PKCθ wild-type; [5]
  Membrane/cytoplasmic intensity ratio, PKCθ WT: 11.3 ± 2.1
GFP–PKCθ wild-type; [6]
  Membrane/cytoplasmic intensity ratio, PKCθ WT: 12.1 ± 2.2
GFP–PKCθ L255G; 10 nM PMA, 5 min
  Membrane/cytoplasmic intensity ratio, PKCθ L255G: 1.1 ± 0.1
GFP–PKCθ L255G; 10 nM PMA, 10 min
  Membrane/cytoplasmic intensity ratio, PKCθ L255G: 1.1 ± 0.1
GFP–PKCθ L255G; 10 nM PMA, 20 min
  Membrane/cytoplasmic intensity ratio, PKCθ L255G: 1.1 ± 0.0
GFP–PKCθ L255G; [1]
  Membrane/cytoplasmic intensity ratio, PKCθ L255G: 1.3 ± 0.1
GFP–PKCθ L255G; [2]
  Membrane/cytoplasmic intensity ratio, PKCθ L255G: 1.6 ± 0.2
GFP–PKCθ L255G; [3]
  Membrane/cytoplasmic intensity ratio, PKCθ L255G: 2.3 ± 0.4
GFP–PKCθ L255G; [4]
  Membrane/cytoplasmic intensity ratio, PKCθ L255G: 4.8 ± 1.5
GFP–PKCθ L255G; [5]
  Membrane/cytoplasmic intensity ratio, PKCθ L255G: 6.0 ± 1.2
GFP–PKCθ L255G; [6]
  Membrane/cytoplasmic intensity ratio, PKCθ L255G: 7.2 ± 1.9
full-length PKCθ Y239A
  reduction in membrane translocation compared with the wild-type: 17.1%
full-length PKCθ L255G
  reduction in membrane translocation compared with the wild-type: 19.4%
GFP–PKCθ T243A; 10 nM PMA, 5 min
  Membrane/cytoplasmic intensity ratio, PKCθ T243A: 1.0 ± 0.0
GFP–PKCθ T243A; 10 nM PMA, 10 min
  Membrane/cytoplasmic intensity ratio, PKCθ T243A: 1.3 ± 0.2
GFP–PKCθ T243A; 10 nM PMA, 20 min
  Membrane/cytoplasmic intensity ratio, PKCθ T243A: 1.7 ± 0.1
GFP–PKCθ T243A; 100 nM PMA
  time by which translocation was largely complete: ≤ 5 min
GFP–PKCθ T243A; [1]
  Membrane/cytoplasmic intensity ratio, PKCθ T243A: 3.6 ± 1.1
GFP–PKCθ T243A; [2]
  Membrane/cytoplasmic intensity ratio, PKCθ T243A: 3.7 ± 0.8
GFP–PKCθ T243A; [3]
  Membrane/cytoplasmic intensity ratio, PKCθ T243A: 3.1 ± 0.6
GFP–PKCθ T243A; [4]
  Membrane/cytoplasmic intensity ratio, PKCθ T243A: 10.3 ± 1.9
GFP–PKCθ T243A; [5]
  Membrane/cytoplasmic intensity ratio, PKCθ T243A: 9.9 ± 1.5
GFP–PKCθ T243A; [6]
  Membrane/cytoplasmic intensity ratio, PKCθ T243A: 7.4 ± 1.5
GFP–PKCθ W253G; 10 nM PMA, 5 min
  Membrane/cytoplasmic intensity ratio, PKCθ W253G: 1.0 ± 0.1
GFP–PKCθ W253G; 10 nM PMA, 10 min
  Membrane/cytoplasmic intensity ratio, PKCθ W253G: 1.1 ± 0.1
GFP–PKCθ W253G; 10 nM PMA, 20 min
  Membrane/cytoplasmic intensity ratio, PKCθ W253G: 1.2 ± 0.2
GFP–PKCθ W253G; [1]
  Membrane/cytoplasmic intensity ratio, PKCθ W253G: 1.9 ± 0.4
GFP–PKCθ W253G; [2]
  Membrane/cytoplasmic intensity ratio, PKCθ W253G: 3.0 ± 0.7
GFP–PKCθ W253G; [3]
  Membrane/cytoplasmic intensity ratio, PKCθ W253G: 2.6 ± 0.6
GFP–PKCθ W253G; [4]
  Membrane/cytoplasmic intensity ratio, PKCθ W253G: 11.4 ± 3.6
GFP–PKCθ W253G; [5]
  Membrane/cytoplasmic intensity ratio, PKCθ W253G: 12.7 ± 3.9
GFP–PKCθ W253G; [6]
  Membrane/cytoplasmic intensity ratio, PKCθ W253G: 13.2 ± 5.0
GFP–PKCθ Q258G; 10 nM PMA, 5 min
  Membrane/cytoplasmic intensity ratio, PKCθ Q258G: 1.2 ± 0.1
GFP–PKCθ Q258G; 10 nM PMA, 10 min
  Membrane/cytoplasmic intensity ratio, PKCθ Q258G: 1.1 ± 0.1
GFP–PKCθ Q258G; 10 nM PMA, 20 min
  Membrane/cytoplasmic intensity ratio, PKCθ Q258G: 1.1 ± 0.0
GFP–PKCθ Q258G; [1]
  Membrane/cytoplasmic intensity ratio, PKCθ Q258G: 1.0 ± 0.0
GFP–PKCθ Q258G; [2]
  Membrane/cytoplasmic intensity ratio, PKCθ Q258G: 1.1 ± 0.0
GFP–PKCθ Q258G; [3]
  Membrane/cytoplasmic intensity ratio, PKCθ Q258G: 1.1 ± 0.0
GFP–PKCθ Q258G; [4]
  Membrane/cytoplasmic intensity ratio, PKCθ Q258G: 1.2 ± 0.1
GFP–PKCθ Q258G; [5]
  Membrane/cytoplasmic intensity ratio, PKCθ Q258G: 2.0 ± 0.3
GFP–PKCθ Q258G; [6]
  Membrane/cytoplasmic intensity ratio, PKCθ Q258G: 2.1 ± 0.4
GFP–PKCθ Q258G; 100 nM PMA, by 20 min
  plasma membrane translocation response: little response
GFP–PKCθ Q258G; 1000 nM PMA, later times
  plasma membrane translocation response: partial translocation
full-length PKCθ Q258G
  reduction in membrane translocation compared with the wild-type: 21.6%
full-length PKCθ T243A
  reduction in membrane translocation compared with the wild-type: 12.5%
